Screening data as filed in PubChem.
An excerpt weighted towards active compounds, which were near 2.5% of everything screened.
PRMT1 inh: blocks human protein arginine methyltransferase 1 | Q99873 | recombinant PRMT1, activity-based probe fluorescence polarization | inhibition, % at 2.79 µM | hit rate 1.3% among 370,000 | AID 652257;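 active = inhibition above about 21% made by adding two undisclosed values, limit read from the data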
HTRA1 inhibitor: blocks human HTRA1 serine peptidase | Q92743 | recombinant HTRA1, FP-rhodamine activity-based probe, fluorescence polarization | inhibition, % at 5.96 µM | hit rate 0.5% among 340,000; in the data active = inhibition above about 36%;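 also: 0% = enzyme with DMSO and 100% = wells lacking enzyme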
Target sequence (Q92743 whole entry, looked up): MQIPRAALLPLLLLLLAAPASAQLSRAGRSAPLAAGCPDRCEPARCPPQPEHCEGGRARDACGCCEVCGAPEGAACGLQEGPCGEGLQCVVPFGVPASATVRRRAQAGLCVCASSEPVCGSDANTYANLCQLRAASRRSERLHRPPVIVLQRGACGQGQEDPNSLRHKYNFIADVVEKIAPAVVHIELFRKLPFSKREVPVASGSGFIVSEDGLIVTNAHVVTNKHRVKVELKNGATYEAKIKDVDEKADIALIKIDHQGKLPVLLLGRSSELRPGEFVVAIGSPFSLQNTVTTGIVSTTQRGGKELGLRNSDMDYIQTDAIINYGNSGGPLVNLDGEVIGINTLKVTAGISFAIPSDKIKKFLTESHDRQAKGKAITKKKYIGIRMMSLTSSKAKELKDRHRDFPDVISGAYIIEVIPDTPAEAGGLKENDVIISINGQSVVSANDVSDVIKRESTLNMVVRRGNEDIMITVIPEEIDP
ABHD4 inh: ABHD4 (mouse) inhibition, primary FP screen; AID 720543; purified mABHD4, FP-Rh probe fluorescence polarization; Q8VD66; inhibition, % at 8.92 µM; hit rate 0.54% among 370,000;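 active = inhibition exceeding the mean over every tested compound plus 3 SD, cut at about 30% in these data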;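 also: 0% = plate median of compound wells and 100% = S159A mutant with DMSO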
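Assay system: mouse ABHD4 enzyme, wild type / Also added: fluorescent activity-based probe FP-Rh / Doses: single nominal dose of 8.92 µM, 0.89% DMSO final / Timing: 45 min compound pre-incubation plus 60 min probe step, 25 °C / Signal: FP readout, ex 525 nm / em 598 nm / Control set: S159A mutant/DMSO as 100%, compound-well median as 0%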
SIAE inh: human SIAE inhibition, primary screen | Q9HAT2 | SIAE FP-Rh probe binding, fluorescence polarization | inhibition, % at 9.66 µM | hit rate 0.69% among 370,000 | AID 1053197;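 active = inhibition above a cutoff: mean of compounds within the control limits plus 3 SD of those, cut at about 17% in these data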;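 also: 0% = plate median of compound wells and 100% = probe without SIAE protein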
TCR CD3 inh: inhibitors of human TCR-CD3 interaction; AID 651800; inhibition, % at 9.4 µM; TAMRA-labeled TCR probe fluorescence, biochemical; hit rate 0.37% among 360,000; in the data active = inhibition above about 19%;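 also: recombinant mutant TCR 2C K166C tagged with TAMRA read by polarization; 0% = receptor in buffer alone and 100% = receptor with positive control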
SIAE confirm: human SIAE inhibition, confirmation; shares compounds with SIAE inh; SIAE FP-Rh activity-based probe, fluorescence polarization; inhibition, % at 9.66 µM; hit rate 13% among 2,300; AID 1117263;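 active = mean inhibition of the replicates above the hit cutoff set in the primary screen, cut at about 17% in these data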;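 also: 0% = SIAE with DMSO and probe and 100% = probe without SIAE; inhibitors lower polarization as more probe stays unbound to SIAE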
* = called active by the depositor; x = not tested or not shown.

SMILES | PRMT1 inh | HTRA1 inhibitor | ABHD4 inh | SIAE inh | TCR CD3 inh | SIAE confirm
Cc1ccc(-c2cc(-c3ccco3)c3c(N)c(C(=O)NN)oc3n2)cc1 | -1.1 | 25.2 | 15.3 | 28.2* | 15.5 | 44.9*
COC(=O)[C@]12C[C@H](CC(=O)NCCCN3CCCC3=O)C(=O)N(Cc3cccc4ccccc34)C1=C[C@H](C(C)C)O[C@@H]2C1CC1 | 2.5 | x | 0.2 | -0.7 | x | x
Cc1nc2sccn2c(=O)c1S(=O)(=O)NCc1ccccc1 | 0.6 | 3.6 | 3.1 | -4.9 | -4.5 | x
COc1cccc(-c2cc(CNC(=O)[C@H]3O[C@@H](n4ccc(=O)[nH]c4=O)[C@H](O)[C@@H]3O)no2)c1 | -2.2 | x | 5.5 | 74.7* | 6.9 | 68.0*
O=C(C=Cc1ccccc1O)c1ccccc1O | -0.4 | -13.9 | -19.0 | -7.6 | -1.4 | x
Cc1c(C(=O)Nc2ccc3c(c2)OCO3)sc2ncn(CC(=O)N3CC(C)CC(C)C3)c(=O)c12 (stereo unspecified) | 1.6 | -4.2 | 2.3 | -9.1 | 6.7 | x
Cc1csc(NC(=O)C2CC(=O)N(c3ccc(C)c(C)c3)C2)n1 (stereo unspecified) | -2.9 | -3.8 | -4.8 | -0.3 | -4.5 | x
COc1ccc(NC(=O)c2coc(C)c2)cc1 | 2.7 | -1.6 | 3.2 | 18.8* | -2.0 | -1.0
N=c1n(CCN2CCOCC2)c2ccccc2n1CC(=O)c1ccc(Cl)c(Cl)c1 | 2.3 | -13.2 | -5.7 | 19.2* | 2.4 | 3.3
COc1ccc(-c2cc(-c3c(O)c(OC)c4occc4c3OC)[nH]n2)cc1 | 1.8 | 13.2 | 9.5 | 22.3* | -1.0 | 11.5
Nc1ncnc2c1ncn2[C@@H]1O[C@H](C(=O)N2CCC[C@@H]2C(=O)OCc2ccccc2)[C@@H](O)[C@H]1O | 0.5 | x | -6.3 | 28.0* | 11.5 | 19.4*
O=C1C=C(Nc2ccccc2)C(=O)c2ccccc21 | 0.8 | 16.6 | 19.2 | -1.7 | 4.1 | x
O=C1c2ccccc2C(=O)c2cc(N3CCCCC3)ccc21 | -3.5 | 0.8 | -19.0 | 21.5* | -30.9 | 42.2*
O=C(Nc1ccccc1-c1ccccc1)c1ccccc1 | -3.4 | 3.5 | 0.3 | -2.4 | 3.3 | x
CN(C(=O)c1ccc(OC2CCN(C(=O)c3cccnc3)CC2)cc1)C1CCCCC1 | -6.5 | 3.1 | -3.1 | 24.5* | 6.7 | 4.2
Cc1[nH]c2ccccc2c1N=Nc1ccc(F)cc1 | 11.1 | 13.1 | -2.1 | 7.7 | 2.4 | x
COc1ccc(-c2cc(C(F)(F)F)nc(N3CCCCC3)n2)cc1OC | 0.9 | 1.7 | 2.5 | 19.0* | 5.5 | -4.3
O=C(CSc1nc(=O)n(CCCN2CCOCC2)c2c1CCC2)Nc1ccc([N+](=O)[O-])cc1 | -1.6 | 8.2 | 6.4 | 17.7* | -4.8 | 1.2
CCc1nnc(NC(=O)c2ccc(S(=O)(=O)N3CCCC(C)C3)cc2)s1 (stereo unspecified) | -2.1 | 6.7 | 2.2 | 0.1 | 11.5 | x
COC(=O)COc1ccc(-c2nn(C)c(=O)c3ccccc23)cc1 | -0.5 | 2.7 | -3.0 | 19.9* | 0.1 | 2.2
COc1ccc(C2CC(=O)Oc3cc(O)ccc32)cc1 (stereo unspecified) | 1.3 | 5.2 | -3.9 | 1.7 | 4.8 | x
Cc1cccc2sc(N(CCN(C)C)C(=O)C3CCN(S(=O)(=O)c4cccs4)CC3)nc12 | 0.5 | -16.1 | 9.3 | 1.5 | 6.6 | x
Cc1[nH]c2ccccc2c1/C=N/Nc1nc(N2CCCCC2)nc(N2CCCCC2)n1 | -0.9 | 2.8 | 20.8 | 17.9* | 1.0 | 6.5
O=C(CN1CCN(S(=O)(=O)c2ccc3c(c2)OCCO3)CC1)Nc1cccc(F)c1 | 1.7 | -2.5 | 2.5 | 18.8* | 4.2 | 0.3
Cn1cc(/C=N\NC(=O)C2COc3ccccc3O2)c2ccccc21 (stereo unspecified) | 1.4 | x | -8.8 | 20.0* | 0.7 | 0.7
SMILES | PRMT1 inh | HTRA1 inhibitor | ABHD4 inh | SIAE inh | TCR CD3 inh | SIAE confirm
Cc1cc2ccccn2c1C(=O)c1cc([N+](=O)[O-])cc([N+](=O)[O-])c1 | 0.7 | 3.2 | 1.7 | 2.7 | -4.1 | x
CCN(CC)c1ccc(NC(=O)c2ccc3c(c2)OCO3)c(C)c1 | -4.8 | 1.3 | 3.2 | 19.9* | 2.0 | -4.7
CCCCCC(=O)NC1CCCCN(Cc2ccc(Cl)cc2)C1=O (stereo unspecified) | -0.1 | x | -0.9 | 0.2 | x | x
Cc1cccc(NC(=S)N/N=C/c2c[nH]c3ccccc23)c1 | 3.7 | 25.1 | 7.5 | 32.5* | 0.9 | 27.7*
CCOC(=O)C1=C(C)N=c2s/c(=C\c3cccn3C)c(=O)n2C1c1cccc(OC)c1OC (stereo unspecified) | -0.1 | -4.0 | -4.4 | 3.0 | -0.4 | x
Nc1ncnc2c1ncn2[C@@H]1O[C@H](C(=O)N2CCC(F)(F)CC2)[C@@H](O)[C@H]1O | 1.1 | x | -1.5 | 52.0* | 4.7 | 56.8*
S=C(NCCCn1ccnc1)Nc1cccc(Cl)c1 | -2.6 | -0.3 | -1.1 | 20.5* | 7.2 | -0.2
CS(=O)(=O)c1cnc(-c2ccccc2)nc1Sc1ccc(F)cc1 | -2.3 | -1.9 | 4.1 | 17.2* | 3.3 | 5.1
COc1cc(C(=O)Nc2scc(-c3ccc(Br)cc3)c2C(=O)O)cc(OC)c1OC | -5.8 | -1.3 | -36.6 | 23.4* | -1.4 | 30.8*
c1ccc2[nH]c(CN3CCN(c4ncnc5c4oc4ccccc45)CC3)nc2c1 | -0.3 | -5.6 | 6.1 | 19.9* | -8.7 | -5.5
CCOc1ccc(NC(=O)Nc2ccc3c(c2)N(C)C(=O)CS3)cc1 | -0.6 | -4.0 | 1.5 | 17.9* | 0.6 | -1.3
COc1cc(CC(=O)OCC(=O)NCCc2ccc(S(N)(=O)=O)cc2)cc(OC)c1OC | -2.3 | 3.0 | 4.2 | 12.5 | -3.2 | x
CCc1c(O)nc(SCC(=O)Nc2ccc(OC)cc2)n(C2CCCCC2)c1=O | 11.5 | -6.5 | 2.8 | 5.9 | -3.9 | x
COC(=O)CCCc1nc2ccccc2s1 | -0.7 | -5.2 | 4.7 | 63.0* | 7.4 | -0.1
OCCNc1ncnc2c1ncn2[C@H]1CN(Cc2ccc(Cl)cc2)C[C@@H](CO)O1 | -1.7 | x | 4.4 | -2.5 | 2.1 | x
COc1ccc(-c2cc(-c3c(O)c(OC)c4occc4c3OC)[nH]n2)cc1OC | 1.5 | 23.9 | 6.5 | 19.4* | 1.0 | 5.3
C=C(C)Cn1c(SCC(=O)N/N=C(\C)c2ccc([N+](=O)[O-])cc2)nnc1-c1ccc(Br)cc1 | -6.3 | x | -7.0 | -6.2 | x | x
C=CCn1c(=O)c(CCC(=O)Nc2ccc(N3CCOCC3)cc2)nc2cc(C(F)(F)F)ccc21 | -2.0 | 5.8 | 5.2 | 0.6 | -1.6 | x
COc1ccc(C(C)(NC(C)=O)c2nc(/C=C/c3ccccc3)cs2)cc1 (stereo unspecified) | 1.9 | x | -7.0 | 4.7 | 0.1 | x
COC(=O)c1ccccc1S(=O)(=O)NC(=O)[C@H]1O[C@@H](n2ccc(=O)[nH]c2=O)[C@H](O)[C@@H]1O | -0.7 | x | -5.1 | 73.9* | 8.8 | 73.3*
CCCCCn1cc(CCC(=O)Nc2ccc(N(C)c3ccccn3)cc2)c2ccccc21 | -1.9 | x | -1.2 | 26.4* | 1.5 | 27.1*
COC(=O)C1CN(Cc2ccc(C)cc2)CCS(=O)(=O)N1Cc1cn(Cc2ccc(OC)cc2)nn1 (stereo unspecified) | -0.9 | x | 0.7 | 4.7 | x | x
O=C(Cn1ccc(NC(=O)OCc2ccccc2)nc1=O)NCC1CCCO1 (stereo unspecified) | -2.2 | 0.2 | 7.0 | 18.2* | 8.3 | 0.8
